# Screens (PubChem BioAssay)
# Many of the other results were omitted from the sample, so hits are more common in it than they were.
# ROMK primary = human ROMK K+ channel modulation, primary screen; P48048; Tet-inducible ROMK, thallium flux fluorescence; actives lie on both sides; B-score at 10 µM; 2% of 130,000 active; AID 1918;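 active means signal ratio slope over the read window, or its plate-corrected B-score, at least 3 SD from the plate mean, either direction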;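 further: B-score of the F/F0 ratio slope over 7 to 12 s after thallium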
# Target sequence (P48048 whole entry, looked up): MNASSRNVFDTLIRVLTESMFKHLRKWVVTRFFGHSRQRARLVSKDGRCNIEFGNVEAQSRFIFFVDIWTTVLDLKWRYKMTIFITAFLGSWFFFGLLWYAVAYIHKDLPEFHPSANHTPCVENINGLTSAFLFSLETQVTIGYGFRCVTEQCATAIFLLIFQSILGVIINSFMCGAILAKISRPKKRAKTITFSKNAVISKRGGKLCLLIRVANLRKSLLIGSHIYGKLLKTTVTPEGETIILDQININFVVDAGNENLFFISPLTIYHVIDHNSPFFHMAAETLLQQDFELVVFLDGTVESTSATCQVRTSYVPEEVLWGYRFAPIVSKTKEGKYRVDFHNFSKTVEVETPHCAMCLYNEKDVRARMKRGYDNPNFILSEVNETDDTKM
# Biofilm kill mix = mixtures killing C. albicans biofilm. 0.02% of 120,000 active. inhibition, % at 7.6 µM. C. albicans biofilm persisters + clotrimazole, fluorescence viability; primary screen in compound mixtures of four per well. AID 1242;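 active means inhibition above 30.3% in the primary screen of four-compound pools, then above 30% when the compound was retested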;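 further: compounds exposed to preformed 24 h biofilms for 48 h; 0% = untreated biofilm control and 100% = clotrimazole plus chlorhexidine kill blank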
#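 Test system: C. albicans biofilms. Buffer or medium: RPMI/MOPS medium, pH 7.0. Timing: 48 h compound exposure at 37 °C. Technique: Alamar Blue fluorescence. Evaluation: percent inhibition of biofilm viability.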
# * = called active by the depositor; / = not tested or not shown.
SMILES,ROMK primary,Biofilm kill mix
CCC(=O)Nc1cc(C)c(NC(=O)CCc2ccccc2)cn1,-0.025,/
CC(CC(=O)O)n1nnc2ccccc21 (stereo unspecified),/,27
COc1cccc(OCC(=O)NNC(=O)c2cccs2)c1,0.95,/
CCCCN(CCCC)C(=S)NC(=O)c1ccccc1Cl,2.7*,13
O=C(C[N+]1(CC#Cc2ccccc2)CCOCC1)c1ccccc1,-0.37,6
COc1ccc(N2CCN(CC(=O)NCc3ccccc3)CC2)cc1,-1.2,14
CCc1ccc(NC(=O)C(=O)NNC(=O)COc2cccc(OC)c2)cc1,2.8*,20
C=CCn1c(CSCc2ccc(Cl)cc2)nnc1SCC(=O)NCc1ccccc1,-3*,/
CC(=O)Nc1cccc(NC(=O)CSc2ncc(-c3ccc(Cl)cc3)n2Cc2ccco2)c1,-4.6*,/
Cc1ccc(NC(=S)NC(=O)c2sc3ccccc3c2Cl)c(C(=O)O)c1,4.5*,-10
Cc1cc[n+](CC(=O)c2cc3ccccc3oc2=O)cc1,-2.5,10
Cc1ccccc1OC(=O)C1C(c2ccccc2)C(C(=O)O)C1c1ccccc1 (stereo unspecified),1.7,/
c1ccc(CCn2nnnc2C(c2cccs2)N2CCN(Cc3ccc4c(c3)OCO4)CC2)cc1 (stereo unspecified),-3.1*,/
COc1cc2c3nnc(-c4ccccc4)c-3cn(Cc3ccccc3F)c2cc1OC,-6.8*,13
CCOC(=O)N1CC=C2C(C#N)=C(N)C(C#N)(C#N)[C@H](c3ccc(OCC)c(OCC)c3)[C@H]2C1,1.8,/
COc1ccc(N=C2SC(C(=O)Nc3ccc(C(=O)O)cc3)CC(=O)N2Cc2cccs2)cc1 (stereo unspecified),/,22
Cc1cccc(-n2ncc3c(NCc4cccnc4)ncnc32)c1,/,0
CC1Cc2ccccc2N1C(=O)C1CCCN(S(=O)(=O)c2cccc3nsnc23)C1 (stereo unspecified),-3.1*,/
CC1Cc2ccccc2N1C(=S)NC(=O)c1cccc(Br)c1 (stereo unspecified),10*,14
CCOC(=O)C1CCN(C(c2cc3ccc(C)c(C)c3[nH]c2=O)c2nnnn2C2CCCCC2)CC1 (stereo unspecified),-2.5*,/
O=c1[nH]c2ccc(F)cc2[nH]c1=O,0.0023,17
CC(C)(C)C(=O)NC(=S)NNC(=O)c1ccc(-c2ccccc2)cc1,6.1*,18
CCOc1ccc(NC(=O)C2C3C=CC4(CN(C(C(=O)OC)C(C)C)C(=O)C24)O3)cc1 (stereo unspecified),-0.29,18
CCNC(=O)Cc1c(OC)ccc2cc(Br)ccc12,0.19,19
CCOc1cc(/C=C2/NC(=O)N(CC(=O)OC)C2=O)ccc1OC,/,54
SMILES,ROMK primary,Biofilm kill mix
Cc1ccccc1CN(CC1CCC(C(=O)O)CC1)C(=S)Nc1ccccc1F (stereo unspecified),0.65,10
O=S(=O)(Cc1ccc(Cl)cc1)Nc1ccc2c(c1)OCO2,-1.8*,/
Cn1nc(C(F)(F)F)cc1-c1ccc(/C=C(\C#N)C(=O)c2ccccc2)s1,/,15
Cc1csc(SCC(=O)N2CCN(S(=O)(=O)c3ccccc3)CC2)n1,0.68,/
COc1ccc(CN2C(=O)CCC2(C)C(=O)NC2CCCC2)c(OC)c1 (stereo unspecified),0.45,4
CCc1ccc(N2CC(C(=O)N/N=C/c3cc([N+](=O)[O-])ccc3O)CC2=O)cc1 (stereo unspecified),-0.36,1
CCOc1ccccc1OCC(=O)NC1CCCCC1,0.019,/
COc1ccc(C(=O)Oc2cccnc2)cc1,-0.14,/
CCCN(Cc1ccccc1)C(=S)NC(=O)c1ccccc1[N+](=O)[O-],4.5*,8
Cc1cc(/C=C2/SC(=O)NC2=O)c(C)n1-c1ccc(N2CCOCC2)cc1,-0.082,11
Cc1sc2nc(SCC(=O)N(CCO)CCO)nc(N)c2c1C,0.52,8
CCN1CCN(C(c2ccccc2F)c2nnnn2Cc2ccc3c(c2)OCO3)CC1 (stereo unspecified),-2.2*,/
Cc1cccc(C(=O)NC(=S)NNC(=O)c2ccc(Cl)cc2)c1,5.3*,11
CCOC(=O)CNC(=O)c1ccc2[nH]c3ccccc3c2c1,0.22,8
CCC(C)NCCCOc1ccc(Cl)cc1C(C)(C)C (stereo unspecified),0.23,20
Nn1c(SCC(=O)Nc2ccc3c(c2)OCO3)nnc1C1CC1,1.2,/
O=C1/C(=C/c2ccncc2)CCC/C1=C\c1ccncc1,-3.3*,-8
N#CC(c1cccc(Cl)c1)c1ccc2c(C(F)(F)F)cc(C(F)(F)F)nc2n1 (stereo unspecified),3.2*,/
O=C1NC(NS(=O)(=O)c2ccccc2)(C(F)(F)F)C(=O)N1c1ccc(F)cc1 (stereo unspecified),/,17
COc1ccc(CNC(=O)C2CCN(S(=O)(=O)c3ccc(-c4nn[nH]n4)cc3)CC2)cc1,0.34,/
O=C1N=c2ccccc2=C1c1[nH]c(=S)[nH]c1O,/,15
CC(=O)c1c(N2CCOCC2)[nH]c(-c2ccccc2)nc1=S,0.35,3
Cc1cc(C(=O)N/N=C/c2ccccc2Br)no1,3.1*,/
CC1CCN(C(=O)c2ccc(N3C(=O)C4CCC(C)CC4C3=O)cc2)CC1 (stereo unspecified),/,9
Cc1ccc(NC(=O)CN2CCN(c3ccccn3)CC2)c(Cl)c1,1.4,/
